Results published in ChEMBL document CHEMBL1145149, “Functionalized pyrrolidines inhibit alpha-mannosidase activity and growth of human glioblastoma and melanoma cells” (J Med Chem, 2005).

What was measured:
[1] = Growth inhibition of glioblastoma cells (LNZ 308) by the compound (100 uM) upon incubation for 24 hours using MTT assay; format: functional, Homo sapiens
Method in brief: (§1)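 Human glioblastoma cells were kept in DMEM with 4.5 g/L glucose, 5% FCS and antibiotics, then plated for 24-72 h. They were exposed in fresh complete medium for 24, 48 or 72 h to 0, 100, 200 or 300 µM compound, with stocks in methanol/PBS 1:20. MTT at 0.2 mg/mL was present for the final 2 h. Formazan was dissolved in 0.1 N HCl/2-propanol and read at 540 nm. Readings were expressed relative to untreated cells. Triplicate wells.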

[2] = Growth inhibition of glioblastoma cells (LN18) by the compound (100 uM) upon incubation for 24 hours using MTT assay; format: functional, Homo sapiens; method in brief: as §1
[3] = Growth inhibition of glioblastoma cells (LN18) by the compound (300 uM) upon incubation for 24 hours using MTT assay; format: functional, Homo sapiens; parameters: unit not given here; method in brief: as §1
[4] = Growth inhibition of glioblastoma cells (LN18) by the compound (200 uM) upon incubation for 24 hours using MTT assay; format: functional, Homo sapiens; parameters: unit: %; method in brief: as §1
[5] = target: T1, Alpha-mannosidase (Glycine max) (UniProt Q9SEH8); conditions: Prunus dulcis; 1 mM
T1 sequence (whole entry): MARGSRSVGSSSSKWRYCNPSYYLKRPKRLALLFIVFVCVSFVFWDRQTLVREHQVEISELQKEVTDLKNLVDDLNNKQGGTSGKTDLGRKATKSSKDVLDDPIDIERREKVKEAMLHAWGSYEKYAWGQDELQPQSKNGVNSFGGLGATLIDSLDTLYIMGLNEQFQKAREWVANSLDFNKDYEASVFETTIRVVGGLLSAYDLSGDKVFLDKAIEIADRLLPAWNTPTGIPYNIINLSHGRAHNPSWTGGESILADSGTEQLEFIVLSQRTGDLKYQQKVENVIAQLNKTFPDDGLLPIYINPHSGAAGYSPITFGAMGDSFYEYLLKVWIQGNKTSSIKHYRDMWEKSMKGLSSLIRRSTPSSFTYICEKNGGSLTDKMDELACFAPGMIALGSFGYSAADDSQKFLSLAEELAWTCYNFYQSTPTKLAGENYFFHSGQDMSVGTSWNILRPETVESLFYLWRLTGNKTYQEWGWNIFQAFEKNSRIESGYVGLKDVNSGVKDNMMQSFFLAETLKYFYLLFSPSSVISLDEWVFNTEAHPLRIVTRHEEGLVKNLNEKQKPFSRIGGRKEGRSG

[6] = Growth inhibition of glioblastoma cells (LNZ 308) by the compound (300 uM) upon incubation for 24 hours using MTT assay; format: functional, Homo sapiens; method in brief: as §1
[7] = Growth inhibition of glioblastoma cells (LNZ 308) by the compound (200 uM) upon incubation for 24 hours using MTT assay; format: functional, Homo sapiens; method in brief: as §1
[8] = Growth inhibition of glioblastoma cells (LN18) by the compound (100 uM) upon incubation for 72 hours using MTT assay; format: functional, Homo sapiens; parameters: unit: %; method in brief: as §1
[9] = Growth inhibition of glioblastoma cells (LN18) by the compound (200 uM) upon incubation for 48 hours using MTT assay; format: functional, Homo sapiens; parameters: unit not given here; method in brief: as §1
[10] = Growth inhibition of glioblastoma cells (LN18) by the compound (200 uM) upon incubation for 72 hours using MTT assay; format: functional, Homo sapiens; parameters: unit not given here; method in brief: as §1
[11] = Growth inhibition of glioblastoma cells (LNZ 308) by the compound (100 uM) upon incubation for 72 hours using MTT assay; format: functional, Homo sapiens; method in brief: as §1
[12] = Growth inhibition of glioblastoma cells (LNZ 308) by the compound (300 uM) upon incubation for 72 hours using MTT assay; format: functional, Homo sapiens; method in brief: as §1
[13] = Growth inhibition of glioblastoma cells (LNZ 308) by the compound (100 uM) upon incubation for 48 hours using MTT assay; format: functional, Homo sapiens; method in brief: as §1
[14] = Growth inhibition of glioblastoma cells (LNZ 308) by the compound (200 uM) upon incubation for 72 hours using MTT assay; format: functional, Homo sapiens; method in brief: as §1
[15] = Growth inhibition of glioblastoma cells (LN18) by the compound (300 uM) upon incubation for 48 hours using MTT assay; format: functional, Homo sapiens; parameters: unit: %; method in brief: as §1
[16] = Growth inhibition of glioblastoma cells (LN18) by the compound (300 uM) upon incubation for 72 hours using MTT assay; format: functional, Homo sapiens; parameters: unit not given here; method in brief: as §1
[17] = Growth inhibition of glioblastoma cells (LNZ 308) by the compound (300 uM) upon incubation for 48 hours using MTT assay; format: functional, Homo sapiens; method in brief: as §1
[18] = Growth inhibition of glioblastoma cells (LNZ 308) by the compound (200 uM) upon incubation for 48 hours using MTT assay; format: functional, Homo sapiens; method in brief: as §1
[19] = Growth inhibition of glioblastoma cells (LN18) by the compound (100 uM) upon incubation for 48 hours using MTT assay; format: functional, Homo sapiens; parameters: unit: %; method in brief: as §1
[20] = Growth inhibition of glioblastoma cells (LNZ 308 cell) by the compound (100 uM) upon incubation for 72 hours using MTT assay; format: functional, Homo sapiens; parameters: unit not given here; method in brief: as §1
[21] = Growth inhibition of glioblastoma cells (LNZ 308 cell) by the compound (300 uM) upon incubation for 24 hours using MTT assay; format: functional, Homo sapiens; parameters: unit not given here; method in brief: as §1
[22] = Growth inhibition of glioblastoma cells (LNZ 308 cell) by the compound (200 uM) upon incubation for 72 hours using MTT assay; format: functional, Homo sapiens; parameters: unit: %; method in brief: as §1
[23] = Growth inhibition of glioblastoma cells (LNZ 308 cell) by the compound (100 uM) upon incubation for 24 hours using MTT assay; format: functional, Homo sapiens; parameters: unit not given here; method in brief: as §1
[24] = Growth inhibition of glioblastoma cells (LNZ 308 cell) by the compound (300 uM) upon incubation for 72 hours using MTT assay; format: functional, Homo sapiens; parameters: unit: %; method in brief: as §1
[25] = Growth inhibition of glioblastoma cells (LNZ 308 cell) by the compound (100 uM) upon incubation for 48 hours using MTT assay; format: functional, Homo sapiens; parameters: unit not given here; method in brief: as §1
[26] = Growth inhibition of glioblastoma cells (LNZ 308 cell) by the compound (300 uM) upon incubation for 48 hours using MTT assay; format: functional, Homo sapiens; parameters: unit: %; method in brief: as §1
[27] = Growth inhibition of glioblastoma cells (LNZ 308 cell) by the compound (200 uM) upon incubation for 48 hours using MTT assay; format: functional, Homo sapiens; parameters: unit: %; method in brief: as §1
[28] = Growth inhibition of glioblastoma cells (LNZ 308 cell) by the compound (200 uM) upon incubation for 24 hours using MTT assay; format: functional, Homo sapiens; parameters: unit: %; method in brief: as §1
[29] = Growth inhibition of glioblastoma cells (LN18) by the compound (300 uM) after 24 hr using MTT assay; format: functional, Homo sapiens; method in brief: as §1
[30] = Growth inhibition of glioblastoma cells (LN18) by the compound (300 uM) upon incubation for 72 hr using MTT assay; format: functional, Homo sapiens; method in brief: as §1
[31] = Growth inhibition of glioblastoma cells (LN18) by the compound (200 uM) upon incubation for 24 hr using MTT assay; format: functional, Homo sapiens; method in brief: as §1
[32] = Growth inhibition of glioblastoma cells (LN18) by the compound (300 uM) upon incubation for 48 hr using MTT assay; format: functional, Homo sapiens; method in brief: as §1

Structure (SMILES)	Growth inhibition [2]	Growth inhibition [3]	Growth inhibition [4]	Growth inhibition [7]	Growth inhibition [8]	Growth inhibition [9]	Growth inhibition [10]	Growth inhibition [15]	Growth inhibition [16]	Growth inhibition [19]	Growth inhibition [20]	Growth inhibition [21]	Growth inhibition [22]	Growth inhibition [23]	Growth inhibition [24]	Growth inhibition [25]	Growth inhibition [26]	Growth inhibition [27]	Growth inhibition [28]	further results
OC[C@@H](NC[C@H]1NC[C@H](O)[C@@H]1O)c1ccccc1	0	7	17	4	–	–	–	–	–	–	–	–	–	–	–	–	–	–	–	Growth inhibition [1]: 0; inhibition [5]: 55%; Growth inhibition [6]: 28
OC[C@H](NC[C@H]1NC[C@H](O)[C@@H]1O)c1ccccc1	13	22	19	8	15	26	12	23	22	16	–	–	–	–	–	–	–	–	–	Growth inhibition [1]: 0; Growth inhibition [11]: 5; Growth inhibition [12]: 22; Growth inhibition [13]: 19; Growth inhibition [14]: 13; Growth inhibition [6]: 26; Growth inhibition [17]: 25; Growth inhibition [18]: 19
O=C(OCC(NC[C@H]1NC[C@H](O)[C@@H]1O)c1ccccc1)c1ccc(Br)cc1 (some centres not stated)	5	92	67	–	31	48	68	95	97	17	24	87	56	11	96	15	78	33	60	–
O[C@H]1[C@@H](O)CN[C@@H]1CN[C@@H](COCc1cccc(F)c1)c1ccccc1	–	27	19	14	12	14	41	39	76	6	6	34	27	2	53	6	56	29	14	–
O=C(OCC(NC[C@H]1NC[C@H](O)[C@@H]1O)c1ccccc1)c1ccc(F)cc1 (some centres not stated)	–	20	22	16	4	16	14	24	31	5	8	21	24	4	32	10	17	18	16	–
O=C(OCC(NC[C@H]1NC[C@H](O)[C@@H]1O)c1ccccc1)c1cccc(Br)c1 (some centres not stated)	–	–	–	5	18	25	24	–	–	21	13	17	23	5	34	17	31	23	5	Growth inhibition [29]: 16; Growth inhibition [30]: 36; Growth inhibition [31]: 10; Growth inhibition [32]: 29
O=C(OCC(NC[C@H]1NC[C@H](O)[C@@H]1O)c1ccccc1)c1ccccc1F (some centres not stated)	–	26	17	–	3	10	14	8	15	7	0	23	17	0	26	6	18	15	18	–
O=C(NCC(NC[C@H]1NC[C@H](O)[C@@H]1O)c1ccccc1)c1cccc(Br)c1 (some centres not stated)	–	52	30	20	43	46	61	50	65	20	43	50	52	2	59	19	42	40	20	–
